Active and inactive are the calls of the source. No cut-off for these calls is given here.
How the values were obtained:
[1] = species: Homo sapiens; assay: Selectivity ratio of EC50 for PKCdelta (unknown origin) expressed in HEK293 cells harboring GFP-tagged RasGRP1 to EC50 for GFP-tagged RasGRP1 (unknown origin) expressed in HEK293 cells assessed as ERK1/2 phosphorylation; format: cell-based
[2] = target: T1, Protein kinase C delta type (Homo sapiens, UniProt Q05655); assay: Activation of PKCdelta (unknown origin) expressed in human LNCAP cells harboring GFP-tagged RasGRP3 assessed as phosphorylation at ser299 residues after 30 mins by immunoblot method; format: cell-based
Procedure, shortened: (§1)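 PKCδ activation read as phospho-S299 on western blots of lysates (50 µg protein, 10% SDS-PAGE, milk blocking, anti-PKCδS299 overnight). Cells: GFP-RasGRP1/3-transfected HEK293 or LNCaP, or Ramos, treated 30 min at 37 °C with half-log doses (maximum 10 µM), 1000 nM PMA or DMSO. Scanned intensities normalized to 1000 nM PMA; EC50 mean ± SEM, n = 3; values above 10 µM extrapolated.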

[3] = species: Homo sapiens; assay: Selectivity ratio of EC50 for PKCdelta (unknown origin) expressed in HEK293 cells harboring GFP-tagged RasGRP3 to EC50 for GFP-tagged RasGRP3 (unknown origin) expressed in HEK293 cells; format: cell-based
Procedure, shortened: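 One EC50 comes from PKCδ S299 phosphorylation on immunoblot, the other from Ras-GTP pulled down on Raf1-RBD. Both signals normalised to 1000 nM PMA. EC50s above 10 µM are extrapolated.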

[4] = species: Homo sapiens; assay: Selectivity ratio of EC50 for PKCdelta in human Ramos cells expressing RasGRP3 to EC50 for RasGRP3 in human Ramos cells; format: cell-based
[5] = target: T2, Ras guanyl-releasing protein 3 (Homo sapiens) (UniProt Q8IV61); assay: Displacement of [3H]PDBu from full length MBP-tagged human RasGRP3 expressed in Escherichia coli BL21 (DE3) after 5 mins in presence of phosphatidylserine by scintillation counting
T2 sequence (whole entry): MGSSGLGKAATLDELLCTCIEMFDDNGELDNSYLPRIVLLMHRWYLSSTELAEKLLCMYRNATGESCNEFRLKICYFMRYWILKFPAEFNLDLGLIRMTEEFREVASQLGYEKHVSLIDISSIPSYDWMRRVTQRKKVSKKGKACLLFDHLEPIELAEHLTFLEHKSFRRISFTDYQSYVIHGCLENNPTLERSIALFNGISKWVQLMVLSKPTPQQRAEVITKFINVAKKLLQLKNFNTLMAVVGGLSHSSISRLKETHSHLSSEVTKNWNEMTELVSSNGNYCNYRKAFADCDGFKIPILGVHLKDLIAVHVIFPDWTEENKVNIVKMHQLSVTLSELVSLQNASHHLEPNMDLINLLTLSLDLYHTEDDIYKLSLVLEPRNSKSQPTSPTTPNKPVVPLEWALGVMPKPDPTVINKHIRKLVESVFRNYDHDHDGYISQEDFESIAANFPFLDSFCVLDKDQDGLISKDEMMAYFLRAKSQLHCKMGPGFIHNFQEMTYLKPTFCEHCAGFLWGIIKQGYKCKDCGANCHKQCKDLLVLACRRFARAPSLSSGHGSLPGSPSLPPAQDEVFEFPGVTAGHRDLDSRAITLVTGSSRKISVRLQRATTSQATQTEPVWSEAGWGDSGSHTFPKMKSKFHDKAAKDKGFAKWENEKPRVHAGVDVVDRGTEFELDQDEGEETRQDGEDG
Procedure, shortened: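 Competition of [3H]PDBu binding by polyethylene glycol precipitation, with 100 µg/ml phosphatidylserine and ≤0.003% Triton X-100, 5 min at 37 °C. Proteins: full-length purified human PKCα, PKCε; full-length RasGRP1; MBP-RasGRP3 from E. coli BL21(DE3) induced with 0.3 mM IPTG 6 h at room temperature. Ki mean ± SEM of ≥2 experiments, triplicate points.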

[6] = species: Homo sapiens; assay: Selectivity ratio of EC50 for PKCdelta (unknown origin) expressed in HEK293 cells harboring GFP-tagged RasGRP1 to EC50 for GFP-tagged RasGRP1 (unknown origin) expressed in HEK293 cells; format: cell-based
[7] = target: T1, Protein kinase C delta type; assay: Activation of PKCdelta (unknown origin) expressed in HEK293 cells harboring GFP-tagged RasGRP3 assessed as phosphorylation at ser299 residues after 30 mins by immunoblot method; format: cell-based
Procedure, shortened: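 Cells are GFP-RasGRP3-transfected HEK293, grown in EMEM + 10% FBS. Exposed 30 min at 37 °C, 5% CO2, to half-log concentrations up to 10 µM, 1000 nM PMA or DMSO. Lysed in RIPA with protease and phosphatase inhibitors. 50 µg protein run on 10% SDS-PAGE and blotted for phospho-PKCδ S299; anti-GFP used as loading control. Signal normalised to 1000 nM PMA. EC50 is the mean of n = 3.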

[8] = target: T1, Protein kinase C delta type; assay: Activation of PKCdelta in human Ramos cells expressing RasGRP3 assessed as phosphorylation at ser299 residues after 30 mins by immunoblot method; format: cell-based; procedure, shortened: as §1
[9] = species: Homo sapiens; assay: Selectivity ratio of EC50 for PKCdelta in human Ramos cells expressing RasGRP3 to EC50 for RasGRP3 in human Ramos cells assessed as ERK1/2 phosphorylation; format: cell-based
[10] = target: T3, Ras guanyl-releasing protein 3 (Homo sapiens, UniProt Q8IV61); assay: Activation of RasGRP3 in human Ramos cells assessed as ERK1/2 phosphorylation after 30 mins by immunoblot method; format: cell-based
T3 sequence (Q8IV61 whole entry): T2 sequence (whole entry)
Procedure, shortened: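 Cells expressing GFP-RasGRP1/3 (HEK293 or LNCaP, 48 h after plating, transfected; expression checked by fluorescence 24-48 h later) or Ramos with endogenous RasGRP3 treated with half-log increasing concentrations (max 10 µM), 1000 nM PMA or DMSO, 37 °C, 30 min, 5% CO2. RasGTP by Raf1 RBD bead pulldown and anti-Pan-Ras immunoblot; pERK by western blot. Band intensities normalized to 1000 nM PMA; EC50 from n = 3.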

[11] = species: Homo sapiens; assay: Selectivity ratio of EC50 for PKCdelta (unknown origin) expressed in human LNCAP cells harboring GFP-tagged RasGRP1 to EC50 for GFP-tagged RasGRP1 (unknown origin) expressed in human LNCAP cells assessed as ERK1/2 phosphorylation; format: cell-based
[12] = target: T3, Ras guanyl-releasing protein 3; assay: Activation of GFP-tagged RasGRP3 (unknown origin) expressed in HEK293 cells after 30 mins by immunoblot method; format: cell-based
Procedure, shortened: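 HEK293 cells grown in EMEM + 10% FBS, transfected after 48 h with GFP-RasGRP3 (Lipofectamine Plus). Treated 30 min at 37 °C, 5% CO2, with half-log increasing concentrations up to 10 µM, 1000 nM PMA or DMSO. Active Ras pulled down from lysates on Raf1-RBD agarose (60 min, 4 °C), immunoblotted with anti-Pan-Ras. Band intensity normalised to 1000 nM PMA. EC50 is the mean of n = 3.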

T1 sequence (Q05655 whole entry): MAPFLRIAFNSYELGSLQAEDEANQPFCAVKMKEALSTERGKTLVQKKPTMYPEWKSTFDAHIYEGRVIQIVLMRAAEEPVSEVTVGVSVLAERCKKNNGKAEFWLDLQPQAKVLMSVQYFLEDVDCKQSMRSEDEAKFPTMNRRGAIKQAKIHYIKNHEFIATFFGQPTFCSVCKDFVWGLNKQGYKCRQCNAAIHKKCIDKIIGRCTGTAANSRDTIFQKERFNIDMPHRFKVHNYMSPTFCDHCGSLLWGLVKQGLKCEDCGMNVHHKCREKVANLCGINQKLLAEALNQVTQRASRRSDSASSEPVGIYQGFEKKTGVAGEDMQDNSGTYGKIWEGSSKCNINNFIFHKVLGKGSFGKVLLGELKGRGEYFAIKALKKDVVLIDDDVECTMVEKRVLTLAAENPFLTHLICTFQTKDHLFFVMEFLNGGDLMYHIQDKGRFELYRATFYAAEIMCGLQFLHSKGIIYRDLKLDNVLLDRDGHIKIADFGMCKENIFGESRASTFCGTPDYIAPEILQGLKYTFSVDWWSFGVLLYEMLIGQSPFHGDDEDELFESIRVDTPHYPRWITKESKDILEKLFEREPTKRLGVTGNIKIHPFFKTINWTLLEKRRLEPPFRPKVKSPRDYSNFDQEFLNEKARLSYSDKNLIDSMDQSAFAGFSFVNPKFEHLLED

Cn1cc(/C=C2\CC(CO)(COC(=O)C(C)(C)C)OC2=O)c2ccccc21 (configuration not stated)
Ratio EC50 [1]: 2.6 | EC50 [2]: 8.28 µM | Ratio EC50 [3]: 9.2 | Ratio EC50 [4]: 28.6 | inhibition [5]: Active | Ratio EC50 [6]: 14.7 | EC50 [7]: 16.9 µM | EC50 [8]: 24.6 µM | Ratio EC50 [9]: 4 | EC50 [10]: 6.09 µM | Ratio EC50 [11]: 2.2 | EC50 [12]: 1.83 µM
